In brackets after ≈: the same amount, converted by molar mass.
Assays:
[1] = Apparent half-life in anesthetized C57/BL6 mouse at 5 mg/kg, iv by LC-MS method; format: ADME, organism-based; settings: in vivo, read-out: t1/2(app) (converted)
Procedure, shortened: (§1)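 C57/BL6 mice were given a single dose of 5 mg/kg iv or 20 mg/kg po. Each dose was tested alone and co-dosed with aminobenzotriazole, a nonspecific cytochrome P450 inhibitor. Plasma exposure was followed, and each parameter is the mean of three animals.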

[2] = tested on: Mycobacterium tuberculosis; experiment: Antimicrobial activity against clinical isolates of Mycobacterium tuberculosis SAWC 3933 LCC under 7H9 medium assessed as growth inhibition after 14 days by alamar blue assay; format: functional; settings: 336 h
[3] = Oral bioavailability in C57/BL6 mouse at 20 mg/kg by LC-MS method; format: ADME, organism-based; settings: in vivo; procedure, shortened: as §1
[4] = Cmax in anesthetized C57/BL6 mouse at 5 mg/kg, iv by LC-MS method; format: ADME, organism-based; design: dose 5 mg/kg, route intravenous; settings: in vivo; procedure, shortened: as §1
[5] = Intrinsic clearance in mouse liver microsomes assessed per mg of protein at 0.1 uM by LC-MS/MS method in presence or absence of NADPH; format: ADME
[6] = Tmax in anesthetized C57/BL6 mouse at 5 mg/kg, iv by LC-MS method; format: ADME, organism-based; settings: in vivo; procedure, shortened: as §1
[7] = Volume of distribution in anesthetized C57/BL6 mouse at 5 mg/kg, iv by LC-MS method; format: ADME, organism-based; settings: in vivo; procedure, shortened: as §1
[8] = AUC (0 to infinity) in C57/BL6 mouse at 20 mg/kg, po co-administered with amino-benzotriazole by LC-MS method; format: ADME, organism-based; design: dose 20 mg/kg, route oral, time infinity; settings: in vivo; procedure, shortened: as §1
[9] = Plasma protein binding in human at 5 uM preincubated for 1 hr by LC-MS/MS method; format: ADME, cell-free; settings: read-out: PPB (converted)
[10] = Apparent half-life in C57/BL6 mouse at 20 mg/kg, po co-administered with amino-benzotriazole by LC-MS method; format: ADME, organism-based; settings: in vivo, read-out: t1/2(app) (converted); procedure, shortened: as §1
[11] = Cmax in anesthetized C57/BL6 mouse at 5 mg/kg, iv co-administered with amino-benzotriazole by LC-MS method; format: ADME, organism-based; design: dose 5 mg/kg, route intravenous; settings: in vivo; procedure, shortened: as §1
[12] = Tmax in C57/BL6 mouse at 20 mg/kg, po by LC-MS method; format: ADME, organism-based; settings: in vivo; procedure, shortened: as §1
[13] = Tmax in C57/BL6 mouse at 20 mg/kg, po co-administered with amino-benzotriazole by LC-MS method; format: ADME, organism-based; settings: in vivo; procedure, shortened: as §1
[14] = tested on: Liver microsome; experiment: Intrinsic clearance in rat liver microsomes assessed per mg of protein at 0.1 uM by LC-MS/MS method in presence or absence of NADPH; format: ADME
[15] = Cmax in C57/BL6 mouse at 20 mg/kg, po by LC-MS method; format: ADME, organism-based; design: dose 20 mg/kg, route oral; settings: in vivo; procedure, shortened: as §1
[16] = Ratio of Cmax in C57/BL6 mouse at 20 mg/kg, po co-administered with amino-benzotriazole to MIC90 for Mycobacterium tuberculosis H37RvMA in GAST/Fe medium
[17] = tested on: Mycobacterium tuberculosis; experiment: Antimicrobial activity against clinical isolates of Mycobacterium tuberculosis SAWC 3906 Atyp-beijing under 7H9 medium assessed as growth inhibition after 14 days by alamar blue assay; format: functional; settings: 336 h
[18] = Total clearance in anesthetized C57/BL6 mouse at 5 mg/kg, iv co-administered with amino-benzotriazole by LC-MS method; format: ADME, organism-based; settings: in vivo; procedure, shortened: as §1
[19] = Cmax in C57/BL6 mouse at 20 mg/kg, po co-administered with amino-benzotriazole by LC-MS method; format: ADME, organism-based; design: dose 20 mg/kg, route oral; settings: in vivo; procedure, shortened: as §1
[20] = tested on: Vero; experiment: Cytotoxicity against African green monkey Vero cells assessed as cell viability by MTT assay; format: cell-based; settings: Chlorocebus sabaeus
Procedure, shortened: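 VERO kidney epithelial cells from African green monkey were exposed to compounds at concentrations up to 100 μM, and IC₅₀ was reported.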

[21] = Metabolic stability in human liver S9 fractions assessed as residual compound at 0.1 uM after 40 mins by LC-MS/MS method in presence or absence of NADPH; format: ADME; settings: read-out: Stability
[22] = Half life in human plasma at 0.1 uM by LC-MS/MS method; format: ADME, cell-free
[23] = AUC (0 to infinity) in anesthetized C57/BL6 mouse at 5 mg/kg, iv by LC-MS method; format: ADME, organism-based; design: dose 5 mg/kg, route intravenous, time infinity; settings: in vivo; procedure, shortened: as §1
[24] = Volume of distribution in anesthetized C57/BL6 mouse at 5 mg/kg, iv co-administered with amino-benzotriazole by LC-MS method; format: ADME, organism-based; settings: in vivo; procedure, shortened: as §1
[25] = Octanol-phosphate buffer partition coefficient, log D of the compound at 100 uM at pH 7.4 after 3 hrs by shake flask method; format: physicochemical
[26] = AUC (0 to infinity) in C57/BL6 mouse at 20 mg/kg, po by LC-MS method; format: ADME, organism-based; design: dose 20 mg/kg, route oral, time infinity; settings: in vivo; procedure, shortened: as §1
[27] = AUC (0 to infinity) in anesthetized C57/BL6 mouse at 5 mg/kg, iv co-administered with amino-benzotriazole by LC-MS method; format: ADME, organism-based; design: dose 5 mg/kg, route intravenous, time infinity; settings: in vivo; procedure, shortened: as §1
[28] = tested on: Liver microsome; experiment: Intrinsic clearance in human liver microsomes assessed per mg of protein at 0.1 uM by LC-MS/MS method in presence or absence of NADPH; format: ADME
[29] = Kinetic solubility in FaSSIF at pH 6.5 after 2 hours at 25 degC by shake flask method; format: physicochemical; settings: read-out: Kinetic_solubility
[30] = tested on: Mycobacterium tuberculosis; experiment: Antimicrobial activity against GFP expressing recombinant Mycobacterium tuberculosis H37RvMA under 7H9 medium assessed as growth inhibition after 14 days by broth microdilution method; format: functional; settings: 336 h
[31] = tested on: Mus musculus; experiment: Ratio of AUC (0 to infinity) in C57/BL6 mouse at 20 mg/kg, po co-administered with amino-benzotriazole to AUC (0 to infinity) in C57/BL6 mouse at 20 mg/kg, po without co-administration of amino-benzotriazole; format: ADME, organism-based; settings: in vivo
[32] = Tmax in anesthetized C57/BL6 mouse at 5 mg/kg, iv co-administered with amino-benzotriazole by LC-MS method; format: ADME, organism-based; settings: in vivo; procedure, shortened: as §1
[33] = Apparent half-life in C57/BL6 mouse at 20 mg/kg, po by LC-MS method; format: ADME, organism-based; settings: in vivo, read-out: t1/2(app) (converted); procedure, shortened: as §1
[34] = Total clearance in anesthetized C57/BL6 mouse at 5 mg/kg, iv by LC-MS method; format: ADME, organism-based; settings: in vivo; procedure, shortened: as §1
[35] = Oral bioavailability in C57/BL6 mouse at 20 mg/kg co-administered with amino-benzotriazole by LC-MS method; format: ADME, organism-based; settings: in vivo; procedure, shortened: as §1
[36] = tested on: Mycobacterium tuberculosis; experiment: Antimicrobial activity against Mycobacterium tuberculosis H37RvMA under GAST/Fe medium assessed as growth inhibition after 14 days by alamar blue assay; format: functional; settings: 336 h
Procedure, shortened: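 Broth microdilution in GAST/Fe medium against fully virulent Mtb H37RvMa or its derived strains (cytochrome bd oxidase deletion ΔcydKO; qcrB Ala317Thr point mutant). Plates were incubated 14 days, growth was read by Alamar Blue, and MIC90 was taken as the potency value.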

[37] = tested on: Mycobacterium tuberculosis; experiment: Antimicrobial activity against clinical isolates of Mycobacterium tuberculosis SAWC 2371 Haarlem under 7H9 medium assessed as growth inhibition after 14 days by alamar blue assay; format: functional; settings: 336 h
[38] = tested on: Mycobacterium tuberculosis; experiment: Antimicrobial activity against clinical isolates of Mycobacterium tuberculosis SAWC 3385 Cas1/Delhi under 7H9 medium assessed as growth inhibition after 14 days by alamar blue assay; format: functional; settings: 336 h
[39] = Apparent half-life in anesthetized C57/BL6 mouse at 5 mg/kg, iv co-administered with amino-benzotriazole by LC-MS method; format: ADME, organism-based; settings: in vivo, read-out: t1/2(app) (converted); procedure, shortened: as §1
[40] = tested on: Mycobacterium tuberculosis; experiment: Antimicrobial activity against GFP expressing recombinant Mycobacterium tuberculosis H37RvMA under GAST/Fe medium assessed as growth inhibition after 14 days by broth microdilution method; format: functional; settings: 336 h
[41] = tested on: Plasma; experiment: Drug metabolism in C57/BL6 mouse plasma assessed as formation of 7-Amino-2-benzyl-4-methyl-1,3-dioxo-2,3-dihydro-1H-pyrrolo-[3,4-c]pyridine-6-carboxylic Acid by LC-MS analysis; format: ADME, cell-free
[42] = tested on: Liver; experiment: Drug metabolism in BALB/c mouse liver microsomes assessed as formation of 7-Amino-2-benzyl-N-cyano-4-methyl-1,3-dioxo-2,3-dihydro-1Hpyrrolo[3,4-c]pyridine-6-carboxamide at 10 uM after 1 hr by LC-MS analysis; format: ADME
[43] = tested on: Plasma; experiment: Drug metabolism in C57/BL6 mouse plasma assessed as formation of 7-Amino-2-benzyl-4-methyl-1,3-dioxo-2,3-dihydro-1H-pyrrolo-[3,4-c]pyridine-6-carboxamide by LC-MS analysis; format: ADME, cell-free
[44] = Metabolic stability in rat liver microsomes assessed as residual compound at 0.1 uM after 30 mins by LC-MS/MS method in presence or absence of NADPH; format: ADME; settings: read-out: Stability
[45] = tested on: Liver; experiment: Drug metabolism in BALB/c mouse liver microsomes assessed as formation of 7-Amino-2-benzyl-4-methyl-1,3-dioxo-2,3-dihydro-1H-pyrrolo-[3,4-c]pyridine-6-carboxylic Acid at 10 uM after 1 hr by LC-MS analysis; format: ADME
[46] = Metabolic stability in mouse liver microsomes assessed as residual compound at 0.1 uM after 30 mins by LC-MS/MS method in presence or absence of NADPH; format: ADME; settings: read-out: Stability
[47] = tested on: Liver; experiment: Drug metabolism in BALB/c mouse liver microsomes assessed as formation of 7-Amino-2-benzyl-4-methyl-1,3-dioxo-2,3-dihydro-1H-pyrrolo-[3,4-c]pyridine-6-carboxamide at 10 uM after 1 hr by LC-MS analysis; format: ADME
[48] = Metabolic stability in human liver microsomes assessed as residual compound at 0.1 uM after 30 mins by LC-MS/MS method in presence or absence of NADPH; format: ADME; settings: read-out: Stability
[49] = tested on: Plasma; experiment: Drug metabolism in C57/BL6 mouse plasma assessed as formation of 7-Amino-2-benzyl-N-cyano-4-methyl-1,3-dioxo-2,3-dihydro-1Hpyrrolo[3,4-c]pyridine-6-carboxamide by LC-MS analysis; format: ADME, cell-free

In the case of `Cc1noc(-c2nc(C)c3c(c2N)C(=O)N(Cc2cccc(Cl)c2)C3=O)n1`, the half-life [1] is reported as 421 min, the MIC90 [2] is reported as 0.15 µM (≈ 0.0576 µg/mL) and the bioavailability [3] is reported as 2%. For the same compound, the Cmax [4] was 622 nM, the CLint [5] was under 11.6 µL/min/mg and the Tmax [6] was 10.2 min. It also gave a Vd [7] of 104 L/kg, an AUC(0-inf) [8] of 1.33 µM·h and a fraction unbound at 1 h, 5 µM [9] of 0.033. For the same compound, the half-life [10] was 203 min, the Cmax [11] was 1530 nM and the Tmax [12] was 1 h. The Tmax [13] was 30 min, the CLint [14] was under 11.6 µL/min/mg and the Cmax [15] was 33 nM. It also gave a Ratio [16] of 2, an MIC90 [17] of 0.15 µM (≈ 0.0576 µg/mL) and a clearance [18] of 94.5 mL/min/kg. For the same compound, the Cmax [19] was 167 nM, the IC50 [20] was over 100 µM and the remaining at 40 min, 0.1 µM [21] was 97%. The half-life at 0.1 µM [22] was 62 min, the AUC(0-inf) [23] was 1.27 µM·h and the Vd [24] was 53.1 L/kg. The logD at 3 h, 100 µM [25] was 3.34, the AUC(0-inf) [26] was 0.133 µM·h and the AUC(0-inf) [27] was 2.65 µM·h. For the same compound, the CLint [28] was under 11.6 µL/min/mg, the solubility kinetic at 2 h [29] was 72 µM (≈ 27.6 µg/mL) and the MIC90 [30] was over 20 µM. For the same compound, the “Ratio AUC” value [31] was 10, the Tmax [32] was 10.2 min and the half-life [33] was 131 min. The clearance [34] was 171 mL/min/kg, the bioavailability [35] was 26% and the MIC90 [36] was under 0.156 µM. For the same compound, the MIC90 [37] was 0.6 µM (≈ 0.23 µg/mL), the MIC90 [38] was 0.6 µM (≈ 0.23 µg/mL) and the half-life [39] was 439 min. The MIC90 [40] was 0.065 µM.
For `Cc1noc(-c2nc(C)c3c(c2N)C(=O)N(Cc2ccccc2)C3=O)n1`, the Drug metabolism [41] was “metabolite_detected”, the Drug metabolism [42] was “metabolite_detected” and the Drug metabolism [43] was “metabolite_detected”. The remaining at 0.5 h, 0.1 µM [44] was 100%, the Drug metabolism [45] was “metabolite_detected” and the remaining at 0.5 h, 0.1 µM [46] was 98%. The Drug metabolism [47] was “metabolite_detected”, the IC50 [20] was over 100 µM and the remaining at 0.5 h, 0.1 µM [48] was 57%. The solubility kinetic at 2 h [29] was under 5 µM, the MIC90 [36] was 0.625 µM (≈ 0.218 µg/mL) and the Drug metabolism [49] was “metabolite_detected”.
